{"source": "paper PMC3809033", "about": "(Clinical pharmacology and therapeutics, 2011)", "key": {"[1]": {"target": "5-HT6 receptor (Homo sapiens, UniProt P50406)", "sequence (P50406 whole entry)": "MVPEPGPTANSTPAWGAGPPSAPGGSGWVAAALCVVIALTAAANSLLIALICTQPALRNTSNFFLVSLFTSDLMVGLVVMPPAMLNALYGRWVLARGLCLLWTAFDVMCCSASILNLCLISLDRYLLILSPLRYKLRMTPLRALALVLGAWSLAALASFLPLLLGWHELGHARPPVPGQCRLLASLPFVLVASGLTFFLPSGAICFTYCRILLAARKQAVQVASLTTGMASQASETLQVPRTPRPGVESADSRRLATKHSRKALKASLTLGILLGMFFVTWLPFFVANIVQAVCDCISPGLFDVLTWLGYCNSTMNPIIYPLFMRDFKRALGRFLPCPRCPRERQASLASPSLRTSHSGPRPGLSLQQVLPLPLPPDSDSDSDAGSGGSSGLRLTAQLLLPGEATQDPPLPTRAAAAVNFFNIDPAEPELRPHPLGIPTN", "assay": "radioligand competition binding", "conditions": "read-out: [drawing 1] / In vitro; Cheng-Prusoff; details in supplement", "how_it_was_run": "(§1)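 Test compound (purity >98%) was run in competition against radioligand binding at six concentrations from 10 nmol/l to 100 μmol/l to build concentration–response curves. IC50 (50% displacement of bound radioligand) was obtained by nonlinear fitting. Ki was derived with Cheng–Prusoff, using free radioligand concentration and each radioligand's KD, and expressed as pKi.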"}, "[2]": {"target": "T1, 5-HT2C receptor (Homo sapiens, UniProt P28335)", "T1 sequence (P28335 33-458)": "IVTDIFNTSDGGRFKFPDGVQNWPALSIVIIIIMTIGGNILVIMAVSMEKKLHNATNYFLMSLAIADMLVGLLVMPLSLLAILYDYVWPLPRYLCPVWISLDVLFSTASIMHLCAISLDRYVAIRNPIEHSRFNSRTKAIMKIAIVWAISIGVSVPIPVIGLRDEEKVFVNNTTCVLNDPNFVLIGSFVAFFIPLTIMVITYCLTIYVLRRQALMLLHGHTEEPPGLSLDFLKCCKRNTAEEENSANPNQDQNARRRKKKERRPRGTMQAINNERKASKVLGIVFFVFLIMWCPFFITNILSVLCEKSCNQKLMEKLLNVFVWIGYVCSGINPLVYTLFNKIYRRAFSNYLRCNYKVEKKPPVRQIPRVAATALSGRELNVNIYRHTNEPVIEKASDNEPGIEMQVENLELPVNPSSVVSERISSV", "assay": "radioligand competition binding", "conditions": "read-out: [drawing 1] / In vitro; Cheng-Prusoff; details in supplement", "how_it_was_run": "as §1"}, "[3]": {"target": "5-HT2A receptor (Homo sapiens, UniProt P28223)", "sequence (P28223 whole entry)": "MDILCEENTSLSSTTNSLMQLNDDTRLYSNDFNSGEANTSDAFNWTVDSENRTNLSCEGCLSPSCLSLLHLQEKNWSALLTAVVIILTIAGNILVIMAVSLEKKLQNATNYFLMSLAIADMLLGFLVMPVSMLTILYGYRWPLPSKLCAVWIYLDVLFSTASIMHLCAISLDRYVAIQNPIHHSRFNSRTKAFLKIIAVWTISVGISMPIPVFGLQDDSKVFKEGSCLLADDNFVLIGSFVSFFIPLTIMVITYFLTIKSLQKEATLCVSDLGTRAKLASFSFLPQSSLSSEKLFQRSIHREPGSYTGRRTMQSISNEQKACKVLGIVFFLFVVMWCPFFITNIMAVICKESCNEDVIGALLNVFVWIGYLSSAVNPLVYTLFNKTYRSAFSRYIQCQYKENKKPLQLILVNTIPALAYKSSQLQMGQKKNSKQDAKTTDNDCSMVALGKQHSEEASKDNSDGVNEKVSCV", "assay": "inositol phosphate release, antagonist mode", "format": "cell-based", "conditions": "receptor activated by 1 μmol/l 5-HT"}, "[4]": {"target": "serotonin transporter (Homo sapiens, UniProt P31645)", "sequence (P31645 whole entry)": "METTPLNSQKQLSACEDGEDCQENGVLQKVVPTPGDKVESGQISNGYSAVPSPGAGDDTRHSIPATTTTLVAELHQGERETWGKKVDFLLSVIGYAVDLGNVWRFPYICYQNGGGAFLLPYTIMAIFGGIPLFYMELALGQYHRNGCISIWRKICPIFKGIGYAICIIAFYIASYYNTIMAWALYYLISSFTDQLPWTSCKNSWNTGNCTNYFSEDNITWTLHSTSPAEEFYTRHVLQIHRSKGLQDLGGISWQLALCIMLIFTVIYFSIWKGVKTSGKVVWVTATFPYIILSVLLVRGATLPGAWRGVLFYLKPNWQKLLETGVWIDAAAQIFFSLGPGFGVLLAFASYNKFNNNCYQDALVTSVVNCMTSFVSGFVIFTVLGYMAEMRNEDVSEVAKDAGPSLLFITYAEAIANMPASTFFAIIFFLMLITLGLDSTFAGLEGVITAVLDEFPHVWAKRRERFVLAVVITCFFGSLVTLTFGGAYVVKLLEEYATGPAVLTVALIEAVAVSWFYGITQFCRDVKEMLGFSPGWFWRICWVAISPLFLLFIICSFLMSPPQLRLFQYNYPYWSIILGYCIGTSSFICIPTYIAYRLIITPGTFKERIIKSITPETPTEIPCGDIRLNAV", "assay": "radioligand competition binding", "conditions": "read-out: [drawing 1] / In vitro; Cheng-Prusoff; details in supplement", "how_it_was_run": "as §1"}, "[5]": {"target": "5-HT7 receptor (Homo sapiens, UniProt P34969)", "sequence (P34969 whole entry)": "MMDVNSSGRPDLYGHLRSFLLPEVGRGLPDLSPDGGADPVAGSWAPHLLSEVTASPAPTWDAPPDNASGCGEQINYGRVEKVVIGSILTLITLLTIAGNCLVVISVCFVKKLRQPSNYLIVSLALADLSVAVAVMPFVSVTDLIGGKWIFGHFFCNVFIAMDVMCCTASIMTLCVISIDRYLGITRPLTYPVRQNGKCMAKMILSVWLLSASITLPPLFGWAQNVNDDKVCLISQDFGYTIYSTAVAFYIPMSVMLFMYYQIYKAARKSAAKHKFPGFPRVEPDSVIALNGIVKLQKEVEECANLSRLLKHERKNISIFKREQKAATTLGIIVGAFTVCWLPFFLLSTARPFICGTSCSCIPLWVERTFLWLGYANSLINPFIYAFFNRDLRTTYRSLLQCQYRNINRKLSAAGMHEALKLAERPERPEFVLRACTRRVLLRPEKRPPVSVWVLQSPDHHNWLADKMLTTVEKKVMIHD", "assay": "radioligand competition binding", "conditions": "read-out: [drawing 1] / In vitro; Cheng-Prusoff; details in supplement", "how_it_was_run": "as §1"}, "[6]": {"target": "dopamine transporter (DAT) (Homo sapiens, UniProt Q01959)", "sequence (Q01959 whole entry)": "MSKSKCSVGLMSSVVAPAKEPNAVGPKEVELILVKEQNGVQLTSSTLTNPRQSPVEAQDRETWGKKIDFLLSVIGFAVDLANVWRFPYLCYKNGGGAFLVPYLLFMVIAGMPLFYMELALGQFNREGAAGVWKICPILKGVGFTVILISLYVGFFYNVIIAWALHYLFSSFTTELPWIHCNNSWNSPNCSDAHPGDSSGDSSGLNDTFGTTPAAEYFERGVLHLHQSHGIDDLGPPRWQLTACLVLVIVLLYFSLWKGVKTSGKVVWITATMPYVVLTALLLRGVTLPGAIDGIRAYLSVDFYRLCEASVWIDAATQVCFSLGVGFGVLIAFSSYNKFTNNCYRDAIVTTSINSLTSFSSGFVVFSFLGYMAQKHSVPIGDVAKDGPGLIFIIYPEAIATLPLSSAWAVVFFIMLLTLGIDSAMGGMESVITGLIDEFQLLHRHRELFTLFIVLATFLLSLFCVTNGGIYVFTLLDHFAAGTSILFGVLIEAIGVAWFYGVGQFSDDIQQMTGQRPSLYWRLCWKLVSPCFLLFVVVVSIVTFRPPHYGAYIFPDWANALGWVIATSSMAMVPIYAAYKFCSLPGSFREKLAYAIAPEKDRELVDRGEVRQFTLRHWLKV", "assay": "radioligand competition binding", "conditions": "read-out: [drawing 1] / In vitro; Cheng-Prusoff; details in supplement", "how_it_was_run": "as §1"}, "[7]": {"target": "5-HT2B receptor (Homo sapiens, UniProt P41595)", "sequence (P41595 whole entry)": "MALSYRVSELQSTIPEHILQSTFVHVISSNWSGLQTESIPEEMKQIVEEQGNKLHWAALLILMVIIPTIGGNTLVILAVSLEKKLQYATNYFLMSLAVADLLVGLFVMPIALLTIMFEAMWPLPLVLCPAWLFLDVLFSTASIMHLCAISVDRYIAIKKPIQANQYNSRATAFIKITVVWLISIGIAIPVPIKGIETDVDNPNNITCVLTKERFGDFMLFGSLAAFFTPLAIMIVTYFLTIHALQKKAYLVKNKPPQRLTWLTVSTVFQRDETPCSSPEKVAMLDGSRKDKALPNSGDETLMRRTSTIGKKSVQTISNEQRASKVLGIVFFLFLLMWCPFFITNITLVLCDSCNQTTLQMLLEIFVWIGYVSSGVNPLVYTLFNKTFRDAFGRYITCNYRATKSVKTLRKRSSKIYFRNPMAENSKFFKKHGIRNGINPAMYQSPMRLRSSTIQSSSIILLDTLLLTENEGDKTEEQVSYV", "assay": "radioligand competition binding", "conditions": "read-out: [drawing 1] / In vitro; Cheng-Prusoff; details in supplement", "how_it_was_run": "as §1"}, "[8]": {"target": "norepinephrine transporter (Homo sapiens, UniProt P23975)", "sequence (P23975 whole entry)": "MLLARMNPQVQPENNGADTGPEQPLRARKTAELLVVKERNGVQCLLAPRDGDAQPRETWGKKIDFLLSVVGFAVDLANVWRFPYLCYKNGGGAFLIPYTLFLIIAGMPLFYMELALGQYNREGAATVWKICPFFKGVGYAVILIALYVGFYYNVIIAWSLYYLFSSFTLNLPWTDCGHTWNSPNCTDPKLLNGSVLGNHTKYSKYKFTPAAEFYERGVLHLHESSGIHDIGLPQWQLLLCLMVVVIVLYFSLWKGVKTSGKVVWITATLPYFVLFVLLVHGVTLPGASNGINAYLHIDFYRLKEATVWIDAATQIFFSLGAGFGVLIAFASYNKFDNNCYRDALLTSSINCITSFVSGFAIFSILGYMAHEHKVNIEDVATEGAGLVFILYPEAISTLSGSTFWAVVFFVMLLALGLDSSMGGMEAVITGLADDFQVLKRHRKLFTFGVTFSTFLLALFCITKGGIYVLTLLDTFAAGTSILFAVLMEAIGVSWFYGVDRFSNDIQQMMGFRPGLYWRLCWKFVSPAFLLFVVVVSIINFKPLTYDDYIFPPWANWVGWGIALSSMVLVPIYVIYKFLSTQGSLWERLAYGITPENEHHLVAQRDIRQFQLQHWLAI", "assay": "radioligand competition binding", "conditions": "read-out: [drawing 1] / In vitro; Cheng-Prusoff; details in supplement", "how_it_was_run": "as §1"}}, "data": [{"compound": "CN(C)CCC=C1c2ccccc2C=Cc2ccccc21", "note": "[cyclobenzaprine]", "values": [{"measurement": "Ki", "setting": "[1]", "result": 145, "unit": "nM"}, {"measurement": "Ki", "setting": "[2]", "result": 57, "unit": "nM"}, {"measurement": "Kb", "setting": "[3]", "result": "28.8 ± 2.49", "unit": "nM"}, {"measurement": "Ki", "setting": "[4]", "result": 108, "unit": "nM"}, {"measurement": "Ki", "setting": "[5]", "result": 151, "unit": "nM"}, {"measurement": "Ki", "setting": "[6]", "result": 5490, "unit": "nM"}, {"measurement": "Ki", "setting": "[7]", "result": 154, "unit": "nM"}, {"measurement": "Ki", "setting": "[8]", "result": 36, "unit": "nM"}]}]}
